# Measurements taken from ChEMBL document CHEMBL1145839, “N-(3-acyloxy-2-benzylpropyl)-N'-[4-(methylsulfonylamino)benzyl]thiourea analogues: novel potent and high affinity antagonists and partial antagonists of the vanilloid receptor” (J Med Chem, 2003).
# The source made the active and inactive calls. No cut-off for these calls is given here.
# Key:
# [1] = target: T1, Transient receptor potential cation channel subfamily V member 1 (Rattus norvegicus, UniProt O35433); test: In vitro binding to Rat Vanilloid receptor 1 (VR1) expressing CHO cells compared to capsaicin; assay type: cell-based
# How it was run: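 Tet-off CHO cells stably expressing rat VR1, induced by 48 h culture without tetracycline, harvested with trypsin/EDTA, pelleted and stored at -20 °C. About 5×10^5 cells per tube incubated 60 min at 37 °C with 50-100 pM [3H]RTX, a range of competitor concentrations and 0.25 mg/mL BSA in DPBS with Ca2+/Mg2+. Nonspecific binding measured with 100 nM unlabeled RTX. α-glycoprotein added after incubation, membranes pelleted, scintillation counting. Ki from Hill fit; at least three experiments.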
# [2] = target: Transient receptor potential cation channel subfamily V member 1 (Rattus norvegicus) (UniProt O35433); conditions: CHO
# [3] = target: T1, Transient receptor potential cation channel subfamily V member 1; test: In vitro binding affinity towards Rat Vanilloid receptor 1 (VR1) by [3H]RTX displacement.
# How it was run: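 Rat VR1 stably expressed in tet-off CHO cells; cells grown without antibiotic for 48 h, trypsin-harvested, pelleted and stored at -20 °C. About 5×10^5 cells incubated with 50-100 pM [3H]RTX plus competitor in DPBS (Ca2+/Mg2+) with 0.25 mg/mL BSA, 60 min at 37 °C. Nonspecific binding taken with 100 nM unlabeled RTX.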
# [4] = target: T1, Transient receptor potential cation channel subfamily V member 1; test: (§1) In vitro [Ca2+] influx relative to capsaicin by Rat Vanilloid receptor (VR1) expressing CHO cells; assay type: functional, cell-based
# [5] = target: T1, Transient receptor potential cation channel subfamily V member 1; test: Inhibition of capsaicin-induced [Ca2+] uptake by Rat Vanilloid receptor 1 (VR1) expressing CHO cells; assay type: cell-based
# [6] = target: Transient receptor potential cation channel subfamily V member 1 (Rattus norvegicus) (UniProt O35433); test: Inhibition of capsaicin-induced [Ca2+] uptake by Rat Vanilloid receptor 1 (VR1) expressing CHO cells (ineffective); assay type: functional, cell-based
# [7] = target: Transient receptor potential cation channel subfamily V member 1 (Rattus norvegicus) (UniProt O35433); test: as §1; assay type: functional, cell-based; conditions: concentration not given here
# [8] = target: Transient receptor potential cation channel subfamily V member 1 (Rattus norvegicus) (UniProt O35433); test: Displacement of [3H]RTX binding to Rat Vanilloid receptor 1 (VR1) at 10 uM
# T1 sequence (O35433 whole entry): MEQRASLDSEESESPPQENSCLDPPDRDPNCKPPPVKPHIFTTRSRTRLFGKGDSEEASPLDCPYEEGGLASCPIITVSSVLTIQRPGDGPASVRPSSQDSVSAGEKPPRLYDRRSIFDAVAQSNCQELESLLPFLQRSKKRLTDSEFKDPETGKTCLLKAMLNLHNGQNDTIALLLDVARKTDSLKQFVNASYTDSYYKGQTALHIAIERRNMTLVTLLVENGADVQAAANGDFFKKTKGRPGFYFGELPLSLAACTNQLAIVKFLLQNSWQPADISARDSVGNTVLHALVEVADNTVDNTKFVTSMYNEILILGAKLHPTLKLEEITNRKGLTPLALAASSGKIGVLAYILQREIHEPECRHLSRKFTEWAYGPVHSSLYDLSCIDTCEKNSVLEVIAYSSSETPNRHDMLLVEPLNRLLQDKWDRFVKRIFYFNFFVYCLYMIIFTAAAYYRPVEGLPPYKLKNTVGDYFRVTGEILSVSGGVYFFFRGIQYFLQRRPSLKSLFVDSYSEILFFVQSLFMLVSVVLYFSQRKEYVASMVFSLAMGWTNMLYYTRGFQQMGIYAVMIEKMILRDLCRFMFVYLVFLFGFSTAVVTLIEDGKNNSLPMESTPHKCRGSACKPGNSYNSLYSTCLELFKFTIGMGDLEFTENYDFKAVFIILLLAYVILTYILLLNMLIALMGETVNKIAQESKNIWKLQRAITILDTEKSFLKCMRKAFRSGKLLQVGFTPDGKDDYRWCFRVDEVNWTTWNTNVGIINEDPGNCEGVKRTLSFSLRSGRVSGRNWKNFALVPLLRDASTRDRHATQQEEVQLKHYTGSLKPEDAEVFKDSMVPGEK
# Chain of Transient receptor potential cation channel subfamily V member 1 (Rattus norvegicus) (O35433 whole entry): as above
smiles,measurement,setting,value
C=C(C)[C@]12C[C@@H](C)[C@@]34O[C@](Cc5ccccc5)(O[C@@H]1[C@@H]3C=C(COC(=O)Cc1ccc(O)c(OC)c1)C[C@]1(O)C(=O)C(C)=C[C@@H]41)O2 [RESINIFERATOXIN],Ki,[1],0.00013 µM
Oc1cc2c(cc1O)CN(C(=S)NCCc1ccc(Cl)cc1)CCC2,NE,[2],inactive
Cc1ccc(CC(CN/C(S)=N/Cc2cccc(NS(C)(=O)=O)c2)COC(=O)C(C)(C)C)cc1C (stereo unspecified),Ki,[3],0.355 µM
same,EC50,[4],0.99 µM
Cc1ccc(CC(CN/C(S)=N/Cc2ccc(NS(=O)(=O)C(C)C)cc2)COC(=O)C(C)(C)C)cc1C (stereo unspecified),Ki,[3],0.227 µM
same,EC50,[4],0.79 µM
CCS(=O)(=O)Nc1ccc(C/N=C(\S)NCC(COC(=O)C(C)(C)C)Cc2ccc(C)c(C)c2)cc1 (stereo unspecified),Ki,[5],0.309 µM
same,Ki,[3],0.108 µM
CC(C)(C)c1ccc(CC(CNC(=S)NCc2ccc(NS(C)(=O)=O)cc2)COC(=O)c2ccccc2)cc1 (stereo unspecified),Ki,[3],0.239 µM
same,EC50,[4],2.79 µM
COc1cc(CNC(=S)NCC(COC(=O)C(C)(C)C)Cc2ccc(C)c(C)c2)ccc1O (stereo unspecified),EC50,[4],0.00197 µM
same,NE,[6],inactive
Cc1ccc(CC(CNC(=S)NCc2ccc(CNS(C)(=O)=O)cc2)COC(=O)C(C)(C)C)cc1C (stereo unspecified),Ki,[3],3 µM
same,EC50,[4],1.7 µM
Cc1ccc(CC(CN/C(S)=N/Cc2ccc(NS(C)(=O)=O)cc2)COC(=O)C(C)(C)C)cc1C (stereo unspecified),inhibition,[7],7%
Cc1ccc(CC(CN/C(S)=N/Cc2ccc(NS(=O)(=O)c3ccccc3)cc2)COC(=O)C(C)(C)C)cc1C (stereo unspecified),Ki,[3],2.5 µM
same,NE,[6],inactive
Cc1ccc(CC(CNC(=S)NCc2ccc(NS(C)(=O)=O)c(F)c2)COC(=O)C(C)(C)C)cc1C (stereo unspecified),Ki,[5],0.0078 µM
same,Ki,[3],0.054 µM
Cc1ccc(CC(CNC(=S)NCc2ccc(NS(C)(=O)=O)cc2)COC(=O)C(C)(C)C)cc1C (stereo unspecified),Ki,[5],0.067 µM
same,Ki,[3],0.0293 µM
CCCS(=O)(=O)Nc1ccc(C/N=C(\S)NCC(COC(=O)C(C)(C)C)Cc2ccc(C)c(C)c2)cc1 (stereo unspecified),Ki,[5],0.94 µM
same,Ki,[3],0.313 µM
Cc1ccc(CC(CN/C(S)=N/Cc2ccc(NS(C)(=O)=O)cc2)COC(=O)c2ccccc2)cc1C (stereo unspecified),EC50,[4],1.73 µM
Cc1ccc(CC(CN/C(S)=N/Cc2ccc(NS(=O)(=O)C(F)(F)F)cc2)COC(=O)C(C)(C)C)cc1C (stereo unspecified),inhibition,[8],15.5%
same,NE,[6],inactive
CC(=O)Nc1ccc(CNC(=S)NCC(COC(=O)C(C)(C)C)Cc2ccc(C)c(C)c2)cc1 (stereo unspecified),Ki,[3],1.7 µM
same,EC50,[4],0.45 µM
COc1cc(CNC(=O)CCCC/C=C/C(C)C)ccc1O,NE,[6],inactive
COc1cc(C/N=C(\S)NCC(COC(=O)C(C)(C)C)Cc2ccc(C)c(C)c2)ccc1NS(C)(=O)=O (stereo unspecified),Ki,[3],0.049 µM
same,EC50,[4],0.022 µM
COc1cc(CNC(=S)NCC(COC(=O)c2ccccc2)Cc2ccc(C)c(C)c2)ccc1NS(C)(=O)=O (stereo unspecified),Ki,[3],0.148 µM
same,EC50,[4],0.166 µM
CC(C)(C)C(=O)OCC(C/N=C(\S)NCc1ccc(NS(C)(=O)=O)cc1)Cc1ccc(C(C)(C)C)cc1 (stereo unspecified),Ki,[5],0.086 µM
same,Ki,[3],0.064 µM
Cc1ccc(CC(CNC(=S)NCc2ccc(NC(=O)C(C)C)cc2)COC(=O)C(C)(C)C)cc1C (stereo unspecified),Ki,[3],2.6 µM
same,EC50,[4],1.14 µM
COc1cc(CNC(=S)NCC(COC(=O)C(C)(C)C)Cc2ccc(C(C)(C)C)cc2)ccc1O (stereo unspecified),EC50,[4],0.00283 µM
same,NE,[6],inactive
COc1cc(C/N=C(\S)NCC(COC(=O)c2ccccc2)Cc2ccc(C(C)(C)C)cc2)ccc1NS(C)(=O)=O (stereo unspecified),Ki,[3],0.0772 µM
same,EC50,[4],0.252 µM
